Test results published in PMC7299178 (Angewandte Chemie (International ed. in English), 2019).

Columns and labels:
[1] = Micelle size in water by TEM and DLS; assay type: physicochemical
Procedure, shortened: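 Test material was a linear-brush diblock copolymer (PMMA block plus a peptide-acrylamide/DMA brush block), self-assembled into micelles in water. Particle diameter was measured by TEM imaging, and hydrodynamic diameter by DLS. TEM images were also taken after thermolysin treatment (thermolysin cleaves the Gly–Leu amide bond of the peptide side chains).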

thermolysin = thermolysin (Bacillus thermoproteolyticus, UniProt P00800)
Sequence of thermolysin (P00800 233-548, species assumed): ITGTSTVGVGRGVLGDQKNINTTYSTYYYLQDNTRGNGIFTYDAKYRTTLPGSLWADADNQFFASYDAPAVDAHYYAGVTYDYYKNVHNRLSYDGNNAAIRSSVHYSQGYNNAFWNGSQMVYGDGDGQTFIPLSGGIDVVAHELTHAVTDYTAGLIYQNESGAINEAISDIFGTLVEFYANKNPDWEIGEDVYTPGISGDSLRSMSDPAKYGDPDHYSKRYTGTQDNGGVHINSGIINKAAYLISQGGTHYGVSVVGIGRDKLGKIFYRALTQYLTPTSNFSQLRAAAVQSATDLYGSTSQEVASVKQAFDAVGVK

PMMA90-b-poly(PepAm21-co-DMA63) [P8]
hydrodynamic diameter (DLS) ([1]; micelles in water, dynamic light scattering): 28 nm | micelle diameter (TEM) ([1]; spherical micelles assembled in water, transmission electron microscope): 24 nm | morphology change of micelles upon treatment with thermolysin (thermolysin; TEM and DLS, spherical micelles before treatment): underwent a phase transition into a worm-like phase | change of particle diameter with deactivated thermolysin (thermolysin; same cleavage conditions, thermolysin pretreated with ethylenediaminetetraacetic acid, DLS): no change in diameter
